Reference: ChEMBL document CHEMBL4024748, “Development of Potent Type I Protein Arginine Methyltransferase (PRMT) Inhibitors of Leukemia Cell Proliferation” (J Med Chem, 2017)
The source made the active and inactive calls. No cut-off for these calls is given here.

How the values were obtained:
[1] = biological target: Protein arginine N-methyltransferase 1 (Rattus norvegicus, UniProt Q63009); assay: Inhibition of rat His-tagged PRMT1 (11 to 353 residues) expressed in Escherichia coli BL21(DE3) incubated for 15 mins followed by substrate addition measured after 60 mins by AlphaLisa method
Summary of the method: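 AlphaLISA IC50 run. Compound dispensed to 1% DMSO final, enzyme in 1x assay buffer preincubated 15 min at room temperature. Substrate added and reacted 60 min at RT, then AlphaLISA bead mix added for 60 min at RT in subdued light. IC50 taken from the dose-response fit.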

[2] = biological target: Protein arginine N-methyltransferase 3 (Homo sapiens, UniProt O60678); assay: Inhibition of PRMT3 (unknown origin) incubated for 15 mins followed by substrate addition measured after 60 mins by AlphaLisa method
Summary of the method: (§1)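 AlphaLISA. Enzyme and substrate in 1x assay buffer, compound at 1% DMSO final. Enzyme preincubated with compound 15 min at room temperature, then substrate added. Reaction 60 min at room temperature, then bead mix added and incubated 60 min under subdued light before signal read.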

[3] = biological target: Histone-lysine N-methyltransferase, H3 lysine-79 specific (Homo sapiens) (UniProt Q8TEK3); assay: Inhibition of DOT1L (unknown origin) at 50 uM incubated for 15 mins followed by substrate addition measured after 60 mins by Alpha screen assay
Summary of the method: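 DOT1L by AlphaScreen. Enzyme and substrate in 1x assay buffer, compound at 1% DMSO final. Enzyme preincubated with compound 15 min at room temperature, substrate added, reaction 60 min at room temperature. Acceptor/donor bead mix added and incubated 60 min at room temperature under subdued light.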

[4] = biological target: Histone-lysine N-methyltransferase EZH2 (Homo sapiens) (UniProt Q15910); assay: Inhibition of EZH2 (unknown origin) at 50 uM incubated for 15 mins followed by substrate addition measured after 60 mins by radioisotope assay
[5] = biological target: T1, DNMT3A2/3L complex (Homo sapiens) (UniProt Q9Y6K1+Q9UJW3); assay: Inhibition of DNMT3A/3L (unknown origin) at 50 uM incubated for 15 mins followed by substrate addition measured after 60 mins by radioisotope assay; type: protein-complex assay
[6] = biological target: DNA (cytosine-5)-methyltransferase 1 (Homo sapiens) (UniProt P26358); assay: Inhibition of DNMT1 (unknown origin) at 50 uM incubated for 15 mins followed by substrate addition measured after 60 mins by radioisotope assay
[7] = biological target: Histone-lysine N-methyltransferase EHMT2 (Homo sapiens) (UniProt Q96KQ7); assay: Inhibition of G9a (unknown origin) at 50 uM incubated for 15 mins followed by substrate addition measured after 60 mins by AlphaLisa method; summary of the method: as §1
[8] = biological target: Histone-lysine N-methyltransferase SUV39H1 (Homo sapiens) (UniProt O43463); assay: Inhibition of SUV39H1 (unknown origin) at 50 uM incubated for 15 mins followed by substrate addition measured after 60 mins by AlphaLisa method
Summary of the method: (§2)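 SUV39H1 AlphaLISA at 50 and 100 µM compound, 1% DMSO final. Enzyme preincubated 15 min at room temperature, substrate reaction 60 min at RT. Bead mix then added for 60 min at RT in subdued light before signal collection.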

[9] = biological target: T1, DNMT3A2/3L complex (Homo sapiens); assay: Inhibition of DNMT3A/3L (unknown origin) at 100 uM incubated for 15 mins followed by substrate addition measured after 60 mins by radioisotope assay; type: protein-complex assay
[10] = biological target: DNA (cytosine-5)-methyltransferase 1 (Homo sapiens) (UniProt P26358); assay: Inhibition of DNMT1 (unknown origin) at 100 uM incubated for 15 mins followed by substrate addition measured after 60 mins by radioisotope assay
[11] = biological target: N-lysine methyltransferase SMYD2 (Homo sapiens) (UniProt Q9NRG4); assay: Inhibition of SMYD2 (unknown origin) at 100 uM incubated for 15 mins followed by substrate addition measured after 240 mins by AlphaLisa method
Summary of the method: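 SMYD2 AlphaLISA at 50 and 100 µM compound, 1% DMSO final. Enzyme preincubated 15 min at RT, then substrate added and reacted 240 min at RT. Bead mix added and incubated 60 min at RT in subdued light before reading.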

[12] = biological target: Histone-lysine N-methyltransferase SUV39H1 (Homo sapiens) (UniProt O43463); assay: Inhibition of SUV39H1 (unknown origin) at 100 uM incubated for 15 mins followed by substrate addition measured after 60 mins by AlphaLisa method; summary of the method: as §2
[13] = biological target: Histone-lysine N-methyltransferase 2A (Homo sapiens) (UniProt Q03164); assay: Inhibition of MLL1 (unknown origin) at 50 uM incubated for 15 mins followed by substrate addition measured after 60 mins by AlphaLisa method; summary of the method: as §1
[14] = biological target: Histone-lysine N-methyltransferase 2A (Homo sapiens) (UniProt Q03164); assay: Inhibition of MLL1 (unknown origin) at 100 uM incubated for 15 mins followed by substrate addition measured after 60 mins by AlphaLisa method; summary of the method: as §1
KOPN-8 = assay: Cytotoxicity against human KOPN8 cells assessed as decrease in cell viability after 96 hrs by Cell-Titer Glo assay; type: functional, cell-based
Summary of the method: (§3)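 Cells kept at 37°C, 5% CO2, exposed to compound or DMSO control for 96 h. Viability read by CellTiter-Glo luminescence after 2 min shaking to lyse and 10 min at room temperature. Triplicate wells, normalised to control cells. For long-term growth, log-phase seeding densities; cells counted and replated to the starting density with fresh compound on days 4 and 8.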

THP-1 = assay: Cytotoxicity against human THP1 cells assessed as decrease in cell viability after 96 hrs by Cell-Titer Glo assay; type: functional, cell-based; summary of the method: as §3
RCH-ACV = assay: Cytotoxicity against human RCH-ACV cells assessed as decrease in cell viability after 96 hrs by Cell-Titer Glo assay; type: functional, cell-based; summary of the method: as §3
REH = assay: Cytotoxicity against human REH cells assessed as decrease in cell viability after 96 hrs by Cell-Titer Glo assay; type: functional, cell-based; summary of the method: as §3
[15] = Cytotoxicity against human RCTEC cells assessed as decrease in cell viability at 6.25 to 25 uM after 96 hrs by Cell-Titer Glo assay; type: cell-based
Summary of the method: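 Normal HUV-EC-C, MRC-5 and RCTEC cells at 37°C, 5% CO2, given compound or DMSO control for 96 h. Viability by CellTiter-Glo luminescence after 2 min shaking and 10 min at room temperature. Triplicate wells, normalised to control cells.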

MV4-11 [16] = assay: Antiproliferative activity against human MV4-11 cells assessed as decrease in cell viability measured at day 4 by Cell-Titer Glo assay; type: functional, cell-based; conditions: MV4-11, 96 h; summary of the method: as §3
MV4-11 [17] = assay: Antiproliferative activity against human MV4-11 cells assessed as decrease in cell viability measured at day 12 by Cell-Titer Glo assay; type: functional, cell-based; conditions: MV4-11, 288 h; summary of the method: as §3
[18] = biological target: Protein arginine N-methyltransferase 1 (Homo sapiens) (UniProt Q99873); assay: Inhibition of PRMT1 in human MV411 cells assessed as reduction in ADMA levels after 48 hrs by Western blot analysis; type: cell-based
Summary of the method: (§4)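 MV4-11 cells treated with compound for 48 h. ADMA, SDMA and H4R3me2a read by western blot. Blots blocked in 5% nonfat milk in PBST, primary antibodies overnight at 4°C, HRP anti-rabbit secondary at 1:10000 for 1 h.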

[19] = biological target: Protein arginine N-methyltransferase 1 (Homo sapiens) (UniProt Q99873); assay: Inhibition of PRMT1 in human MV411 cells assessed as increase in SDMA levels after 48 hrs by Western blot analysis; type: cell-based; summary of the method: as §4
MV4-11 [20] = assay: Downregulation of HOXA9 mRNA levels in human MV4-11 cells by qRT-PCR analysis; type: functional, cell-based
Summary of the method: (§5)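 MV4-11 cells treated with compound. mRNA measured by SYBR Green qRT-PCR with B2M as internal control. Fold change from ΔΔCt. Samples run in triplicate, mean ± SD.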

MV4-11 [21] = assay: Downregulation of MEIS1 mRNA levels in human MV4-11 cells by qRT-PCR analysis; type: functional, cell-based; summary of the method: as §5

Chain of Histone-lysine N-methyltransferase SUV39H1 (Homo sapiens) (O43463 whole entry): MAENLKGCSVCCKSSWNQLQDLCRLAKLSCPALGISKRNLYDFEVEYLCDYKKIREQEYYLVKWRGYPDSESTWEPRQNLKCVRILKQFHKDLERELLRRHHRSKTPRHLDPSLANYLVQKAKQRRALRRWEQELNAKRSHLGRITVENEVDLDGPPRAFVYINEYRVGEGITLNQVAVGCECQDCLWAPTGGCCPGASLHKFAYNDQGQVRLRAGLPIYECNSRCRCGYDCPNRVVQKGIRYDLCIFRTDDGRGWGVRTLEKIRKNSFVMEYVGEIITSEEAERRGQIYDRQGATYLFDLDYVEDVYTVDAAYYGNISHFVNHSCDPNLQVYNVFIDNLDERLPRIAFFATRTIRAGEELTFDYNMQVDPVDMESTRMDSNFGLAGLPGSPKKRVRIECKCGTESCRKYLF
Chain of Protein arginine N-methyltransferase 1 (Homo sapiens) (Q99873 whole entry, looked up): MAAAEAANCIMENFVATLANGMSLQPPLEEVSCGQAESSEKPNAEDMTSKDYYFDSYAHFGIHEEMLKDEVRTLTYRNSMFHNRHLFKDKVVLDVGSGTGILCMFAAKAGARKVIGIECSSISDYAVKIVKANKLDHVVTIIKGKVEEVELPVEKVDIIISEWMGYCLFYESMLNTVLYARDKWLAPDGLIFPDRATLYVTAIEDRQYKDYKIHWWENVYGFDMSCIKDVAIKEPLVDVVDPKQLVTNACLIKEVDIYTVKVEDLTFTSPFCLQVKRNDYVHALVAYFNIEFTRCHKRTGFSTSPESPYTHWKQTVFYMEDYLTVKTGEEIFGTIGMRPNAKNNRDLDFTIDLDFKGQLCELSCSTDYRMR
T1 sequence (Q9UJW3 whole entry, looked up): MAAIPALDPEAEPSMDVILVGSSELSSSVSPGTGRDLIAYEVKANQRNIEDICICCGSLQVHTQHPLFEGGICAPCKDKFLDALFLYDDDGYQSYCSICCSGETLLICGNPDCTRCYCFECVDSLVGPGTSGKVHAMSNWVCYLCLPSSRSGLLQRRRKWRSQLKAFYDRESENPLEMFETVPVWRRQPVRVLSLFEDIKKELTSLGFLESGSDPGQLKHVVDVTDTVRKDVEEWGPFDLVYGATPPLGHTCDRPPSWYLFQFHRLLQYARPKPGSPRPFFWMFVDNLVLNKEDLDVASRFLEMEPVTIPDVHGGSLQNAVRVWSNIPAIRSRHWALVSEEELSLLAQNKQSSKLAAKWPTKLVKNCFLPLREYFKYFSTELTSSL
T1 sequence (Q9Y6K1 whole entry, looked up): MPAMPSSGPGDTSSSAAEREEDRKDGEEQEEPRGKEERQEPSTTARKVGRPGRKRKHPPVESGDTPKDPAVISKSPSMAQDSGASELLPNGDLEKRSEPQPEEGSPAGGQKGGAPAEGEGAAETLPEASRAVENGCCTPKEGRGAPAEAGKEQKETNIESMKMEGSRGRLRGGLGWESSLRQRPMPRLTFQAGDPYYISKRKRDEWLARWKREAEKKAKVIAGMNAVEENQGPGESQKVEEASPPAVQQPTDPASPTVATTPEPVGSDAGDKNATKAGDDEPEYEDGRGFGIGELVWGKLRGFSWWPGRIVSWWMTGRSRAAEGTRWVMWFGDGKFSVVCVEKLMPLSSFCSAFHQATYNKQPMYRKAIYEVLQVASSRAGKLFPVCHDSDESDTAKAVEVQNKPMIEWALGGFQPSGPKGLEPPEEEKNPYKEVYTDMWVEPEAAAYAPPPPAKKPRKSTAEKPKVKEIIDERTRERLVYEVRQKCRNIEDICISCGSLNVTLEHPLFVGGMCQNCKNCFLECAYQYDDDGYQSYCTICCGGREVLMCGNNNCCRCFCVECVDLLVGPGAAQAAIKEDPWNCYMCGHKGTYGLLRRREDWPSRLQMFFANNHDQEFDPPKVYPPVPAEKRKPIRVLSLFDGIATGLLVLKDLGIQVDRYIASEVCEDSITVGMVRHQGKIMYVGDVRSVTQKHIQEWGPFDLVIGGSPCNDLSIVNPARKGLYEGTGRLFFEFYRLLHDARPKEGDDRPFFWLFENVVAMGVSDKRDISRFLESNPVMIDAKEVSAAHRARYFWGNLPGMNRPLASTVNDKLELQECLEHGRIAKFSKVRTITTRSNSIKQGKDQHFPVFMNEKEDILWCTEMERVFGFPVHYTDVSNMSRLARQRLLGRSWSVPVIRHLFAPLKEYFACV
Chain of DNA (cytosine-5)-methyltransferase 1 (Homo sapiens) (P26358 whole entry): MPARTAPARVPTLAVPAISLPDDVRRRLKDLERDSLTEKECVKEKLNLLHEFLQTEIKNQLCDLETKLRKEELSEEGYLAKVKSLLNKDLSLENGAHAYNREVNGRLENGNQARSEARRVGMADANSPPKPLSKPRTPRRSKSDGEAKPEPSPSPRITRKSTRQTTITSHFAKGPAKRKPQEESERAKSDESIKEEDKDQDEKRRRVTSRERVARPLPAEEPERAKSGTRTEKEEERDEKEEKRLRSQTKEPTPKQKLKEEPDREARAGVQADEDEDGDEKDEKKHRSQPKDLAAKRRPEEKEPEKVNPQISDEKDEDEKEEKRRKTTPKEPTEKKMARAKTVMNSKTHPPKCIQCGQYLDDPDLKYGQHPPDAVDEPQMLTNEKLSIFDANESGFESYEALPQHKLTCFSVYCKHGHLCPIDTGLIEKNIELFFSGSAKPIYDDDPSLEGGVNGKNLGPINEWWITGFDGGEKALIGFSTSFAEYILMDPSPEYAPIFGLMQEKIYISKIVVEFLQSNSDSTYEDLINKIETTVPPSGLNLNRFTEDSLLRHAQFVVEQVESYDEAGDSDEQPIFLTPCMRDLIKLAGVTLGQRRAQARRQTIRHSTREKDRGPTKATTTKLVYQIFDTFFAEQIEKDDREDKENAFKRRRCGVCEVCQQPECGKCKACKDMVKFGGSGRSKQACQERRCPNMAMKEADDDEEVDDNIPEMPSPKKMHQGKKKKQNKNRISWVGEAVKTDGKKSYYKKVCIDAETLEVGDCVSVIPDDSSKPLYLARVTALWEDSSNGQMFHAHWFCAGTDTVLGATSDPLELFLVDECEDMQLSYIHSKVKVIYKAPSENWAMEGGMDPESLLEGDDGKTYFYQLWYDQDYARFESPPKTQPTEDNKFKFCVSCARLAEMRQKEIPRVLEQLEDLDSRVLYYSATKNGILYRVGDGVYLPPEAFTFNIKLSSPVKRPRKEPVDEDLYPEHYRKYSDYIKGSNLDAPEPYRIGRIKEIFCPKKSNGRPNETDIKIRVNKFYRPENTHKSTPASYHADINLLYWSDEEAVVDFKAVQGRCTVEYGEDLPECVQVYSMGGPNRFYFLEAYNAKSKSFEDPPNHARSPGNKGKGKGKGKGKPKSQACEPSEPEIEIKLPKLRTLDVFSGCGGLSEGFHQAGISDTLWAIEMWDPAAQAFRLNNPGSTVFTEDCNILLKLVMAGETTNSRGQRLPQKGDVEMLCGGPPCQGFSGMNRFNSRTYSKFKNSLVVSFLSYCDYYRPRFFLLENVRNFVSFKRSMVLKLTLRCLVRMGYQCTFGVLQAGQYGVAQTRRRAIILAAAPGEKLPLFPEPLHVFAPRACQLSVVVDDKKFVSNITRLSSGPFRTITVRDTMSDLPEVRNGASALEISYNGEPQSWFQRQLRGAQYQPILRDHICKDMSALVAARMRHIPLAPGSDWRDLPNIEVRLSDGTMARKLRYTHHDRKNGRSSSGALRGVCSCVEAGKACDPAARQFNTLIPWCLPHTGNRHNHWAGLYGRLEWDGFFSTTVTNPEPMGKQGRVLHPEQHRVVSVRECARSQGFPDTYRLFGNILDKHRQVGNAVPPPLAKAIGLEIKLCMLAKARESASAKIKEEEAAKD
Chain of N-lysine methyltransferase SMYD2 (Homo sapiens) (Q9NRG4 whole entry): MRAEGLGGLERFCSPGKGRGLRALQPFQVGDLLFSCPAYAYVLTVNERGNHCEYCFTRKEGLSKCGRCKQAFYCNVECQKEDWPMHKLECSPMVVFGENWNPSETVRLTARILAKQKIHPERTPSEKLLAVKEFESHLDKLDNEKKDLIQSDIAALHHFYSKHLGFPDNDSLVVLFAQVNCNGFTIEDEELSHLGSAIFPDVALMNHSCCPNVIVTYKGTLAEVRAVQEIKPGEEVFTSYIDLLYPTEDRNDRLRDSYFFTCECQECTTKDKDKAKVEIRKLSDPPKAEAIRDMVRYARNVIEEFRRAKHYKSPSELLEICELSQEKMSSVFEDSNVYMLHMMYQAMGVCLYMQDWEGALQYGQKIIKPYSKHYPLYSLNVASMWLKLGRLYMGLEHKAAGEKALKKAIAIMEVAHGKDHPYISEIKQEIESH
Chain of Protein arginine N-methyltransferase 1 (Q63009 whole entry, the tested form may be a part): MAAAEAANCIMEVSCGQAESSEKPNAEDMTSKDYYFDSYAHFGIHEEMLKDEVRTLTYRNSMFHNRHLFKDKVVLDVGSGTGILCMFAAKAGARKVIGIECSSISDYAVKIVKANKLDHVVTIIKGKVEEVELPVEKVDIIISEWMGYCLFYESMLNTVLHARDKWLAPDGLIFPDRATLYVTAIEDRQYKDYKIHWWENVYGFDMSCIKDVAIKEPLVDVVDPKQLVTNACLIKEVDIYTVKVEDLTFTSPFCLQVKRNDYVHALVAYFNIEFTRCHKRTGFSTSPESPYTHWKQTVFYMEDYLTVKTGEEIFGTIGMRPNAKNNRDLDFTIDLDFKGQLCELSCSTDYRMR
Chain of Protein arginine N-methyltransferase 3 (O60678 whole entry): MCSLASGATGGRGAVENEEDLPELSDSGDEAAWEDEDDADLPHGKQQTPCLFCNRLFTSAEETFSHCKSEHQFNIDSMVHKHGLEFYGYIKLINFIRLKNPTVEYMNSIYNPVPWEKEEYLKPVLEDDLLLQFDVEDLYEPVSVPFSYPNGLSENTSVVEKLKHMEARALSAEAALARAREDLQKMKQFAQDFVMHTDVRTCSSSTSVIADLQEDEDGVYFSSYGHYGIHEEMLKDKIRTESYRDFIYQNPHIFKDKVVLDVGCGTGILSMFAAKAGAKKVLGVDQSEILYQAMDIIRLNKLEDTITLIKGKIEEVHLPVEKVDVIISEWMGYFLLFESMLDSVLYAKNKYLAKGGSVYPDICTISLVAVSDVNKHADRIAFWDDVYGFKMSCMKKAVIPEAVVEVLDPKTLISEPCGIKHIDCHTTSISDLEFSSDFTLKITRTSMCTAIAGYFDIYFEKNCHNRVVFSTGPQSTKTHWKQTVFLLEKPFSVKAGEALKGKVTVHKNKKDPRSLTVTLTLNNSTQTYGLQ

With `CN(CCN)Cc1ccccc1Sc1ccccc1Cl` the IC50 [1] was 1.1 nM, the IC50 [2] was 22 nM and the inhibition [3] was “Active”. For the same molecule, the inhibition [4] was “Active”, the inhibition [5] was “Active” and the inhibition [6] was “Active”. For the same molecule, the inhibition [7] was “Active”, the inhibition [8] was “Active” and the inhibition [9] was “Active”. For the same molecule, the inhibition [10] was “Active”, the inhibition [11] was “Active” and the inhibition [12] was “Active”. The inhibition [13] was “Active”, the inhibition [14] was “Active” and the Activity (KOPN-8) was “Dose-dependent effect”. For the same molecule, the Activity (THP-1) was “Dose-dependent effect”, the Activity (RCH-ACV) was “Dose-dependent effect” and the Activity (REH) was “Dose-dependent effect”. For the same molecule, the Activity [15] was “Non-Toxic”, the IC50 (MV4-11 [16]) was 4550 nM and the IC50 (MV4-11 [17]) was 810 nM. The inhibition [18] was “Dose-dependent effect”, the inhibition [19] was “Dose-dependent effect” and the Activity (MV4-11 [20]) was “Dose-dependent effect”. For the same molecule, the Activity (MV4-11 [21]) was “Dose-dependent effect”.
